Source: PubChem BioAssay
MrgX1 agonist = activates human MrgX1 receptor signaling; Q96LB2; MrgX1-HEK293 cells, Fluo-4 calcium fluorescence, agonist mode; stronger effect = higher value; B-score at 10 µM; 310,000 tested, 0.44% active; AID 588627;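 active means calcium response B-score plate-corrected fluorescence ratio at least 3 library SD, with starting fluorescence B-score inside 5 SD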
Target sequence (Q96LB2 whole entry, looked up): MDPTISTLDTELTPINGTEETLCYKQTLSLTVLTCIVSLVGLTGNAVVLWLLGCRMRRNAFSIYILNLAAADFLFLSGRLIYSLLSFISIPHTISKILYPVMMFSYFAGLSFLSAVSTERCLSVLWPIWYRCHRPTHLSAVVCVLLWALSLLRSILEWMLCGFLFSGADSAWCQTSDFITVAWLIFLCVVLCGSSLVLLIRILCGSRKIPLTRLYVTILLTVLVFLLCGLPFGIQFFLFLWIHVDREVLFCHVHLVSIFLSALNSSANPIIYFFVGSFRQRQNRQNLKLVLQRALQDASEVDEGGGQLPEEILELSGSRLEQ
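times = overnight plating, then 30 min 37 °C plus 30 min room-temperature dye loading | assay system = stable human MrgX1 HEK293 cell line | input = fifteen thousand cells per well | signal = kinetic calcium dye fluorescence, Fluo-4 NW | dosing = compound delivered in addition one of three | read-out = B-scored fluorescence response ratio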
RGS4 pot = RGS4 potentiation or activation; HEK293 M3R/inducible RGS4, carbachol calcium flux Fluo4; stronger effect = lower value; B-score at 10 µM; 310,000 tested, 0.92% active;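 active means B-score of the integrated calcium signal more than 4 SD below the library mean, with starting fluorescence not abnormally high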;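 further: negative B-score means reduced calcium response which marks RGS4 activation or potentiation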
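test system = HEK293 cells with stable M3R and inducible RGS4 | schedule = recording 10 s baseline at 1 Hz, 100 s post-agonist | technique = Fluo4-AM (2 µM) calcium-flux fluorescence, kinetic read | measure = Agonist-evoked peak-minus-minimum fluorescence over baseline, integrated ratio, B score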
RGS4 inh = inhibitors of human RGS4 | 310,000 tested, 0.45% active | B-score at 10 µM | HEK293 M3R/RGS4 inducible, Fluo-4 calcium flux; stronger effect = higher value; triggered by carbachol at its EC20;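 active means B-score, a plate-corrected calcium signal, over three deviations above library mean, with baseline fluorescence within five deviations of library mean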;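 further: RGS4 expression induced by doxycycline in cells with stable M3 receptor; B-score is computed from the integrated fluorescence ratio over baseline after carbachol; higher B-score means a larger calcium signal and so more RGS4 inhibition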
Target sequence (P49798 whole entry, looked up): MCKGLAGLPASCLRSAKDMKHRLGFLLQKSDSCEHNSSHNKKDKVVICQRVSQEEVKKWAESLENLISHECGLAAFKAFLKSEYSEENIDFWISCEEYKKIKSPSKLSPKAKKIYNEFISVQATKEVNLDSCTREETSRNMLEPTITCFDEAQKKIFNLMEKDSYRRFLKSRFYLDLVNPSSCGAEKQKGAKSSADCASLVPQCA
MrgX1 antag = blocks BAM8-22 activation of human MrgX1 receptor; B-score at 10 µM; AID 588676; 310,000 tested, 1.3% active; Q96LB2; MRGX1-HEK293 calcium flux, Fluo-4, BAM8-22 antagonism; stronger effect = lower value;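 active means calcium-response B-score plate-corrected more than 3 library SD below zero, starting fluorescence within 5 deviations, no agonist response on first addition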;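 further: peak minus trough fluorescence over baseline after final BAM8-22 challenge near maximal dose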
MrgX1 allo act = human MrgX1 positive allosteric modulation, primary screen; MrgX1-HEK293, Fluo-4 calcium flux, FDSS; stronger effect = higher value; 310,000 tested, 0.63% active; Q96LB2; B-score at 10 µM;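 active means plate-corrected calcium response at least 3 library SD above typical, normal starting fluorescence, not activating the receptor alone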;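 further: compound read alongside a low EC10 to EC30 dose of BAM8-22 agonist; peak minus trough fluorescence over baseline measured at the second addition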
MrgX1 PAM conf = reconfirmed allosteric activator of human MrgX1 receptor; shares compounds with MrgX1 allo act; 1,200 tested, 13% active; AID 602413; activation (ratio percentage), % at 10 µM; MrgX1-HEK293, Fluo-4 calcium fluorescence, FDSS;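 active means ratio at least 3 SD above the weak peptide control, stable starting fluorescence, no direct agonism earlier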;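 further: compound followed by low BAM8-22 agonist challenge near EC20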
HEK293 Ca flux = MrgX1 antagonist counter-screen hit in parental HEK293 cells | fluorescence ratio F(max-min)/F0 at 10 µM | 4,000 tested, 2% active | shares compounds with MrgX1 antag | Fluo-4 calcium fluorescence, FDSS;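 active means duplicate-averaged calcium fluorescence ratio at least three times the standard deviation of buffer wells, a nonspecific response in parental cells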
HEK293 Ca counter = counter-screen for MrgX1 allosteric activators: effect in parental HEK293 cells; shares compounds with MrgX1 antag; parental HEK293 calcium flux, Fluo-4 fluorescence ratio; stronger effect = higher value; fluorescence ratio F(max-min)/F0 at 10 µM; 4,000 tested, 0.4% active; AID 624114;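 active means calcium fluorescence ratio, averaged over duplicates, at least 3 SD of the buffer-well ratio, meaning a nonspecific response in receptor-free cells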;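 further: untransfected parental HEK293 lacking MrgX1 used as counterscreen for MrgX1 allosteric activators; fluorescence change taken during the second addition on a kinetic imager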
HEK293 Ca cntr2 = counter-screen for MrgX1 activators: effect in parental HEK293 cells; shares compounds with MrgX1 antag; Fluo-4 calcium fluorescence (FDSS); stronger effect = higher value; fluorescence ratio F(max-min)/F0 at 10 µM; 4,000 tested, 8.7% active;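 active means calcium fluorescence ratio at least three times the spread of buffer wells, meaning a non-specific response in parental cells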
The depositor's hits bear a star; i = inactive; . = no result given. Only some compounds are listed: those with a hit (about 3.5% of all), similar ones and a draw of the others.

SMILES	MrgX1 agonist	RGS4 pot	RGS4 inh	MrgX1 antag	MrgX1 allo act	MrgX1 PAM conf	HEK293 Ca flux	HEK293 Ca counter	HEK293 Ca cntr2
O=C(Nc1ccc(Cl)cc1Cl)c1ccc(Br)o1	i	i	i	i	i	.	.	.	.
CSc1cccc(CN2CCN(CCC(C)C)C(CCO)C2)c1 (stereo not drawn)	i	i	i	i	i	.	.	.	.
CC(=O)NC(CC(=O)N(Cc1ccccc1)c1cccc(C)c1)c1ccccc1 (stereo not drawn)	i	i	i	i	8.58*	i	i	i	99.3*
COc1cc(NC(=O)Cn2c([N+](=O)[O-])cnc2C)c(OC)cc1Cl	i	i	i	i	i	.	.	.	.
CC(C)CCNc1nc(N)c([N+](=O)[O-])c(NCCO)n1	i	i	i	i	i	.	.	.	.
NC(=O)C1CCN(C(=O)COCc2cc(-c3ccc4c(c3)OCO4)on2)CC1	i	i	i	i	17*	i	i	i	i
Cc1ccc(S(=O)(=O)Oc2ccc(/C=C3\C(=N)N4N=C(S(C)(=O)=O)SC4=NC3=O)cc2)cc1	i	i	i	i	i	.	.	.	.
O/C=c1\ccc2cccc3nc(C(F)(F)F)nc1c23	i	i	i	i	i	.	.	.	.
Cc1sc2ncnc(N3CCCCC3C)c2c1C (stereo not drawn)	i	i	i	i	12.5*	6.3%*	i	i	i
O=C(O)C1CC=CCC1C(=O)Nc1ccc(N2CCN(Cc3ccccc3)CC2)cc1 (stereo not drawn)	i	i	i	i	7.4*	i	i	i	i
CC(=Nc1cccc(C)c1)c1sc2ccccc2c1O	i	i	i	i	8.07*	i	i	i	57.4*
CCOC(=O)c1c(-c2ccc(F)cc2)csc1NC(=O)C1CCCO1 (stereo not drawn)	i	i	i	i	10.7*	i	i	i	i
CC1(C)CC(=O)c2c(O)cc(OCC(=O)Nc3ccc(S(N)(=O)=O)cc3)cc2O1	i	i	i	i	i	.	.	.	.
COc1ccccc1Oc1ncnc2c1oc1ccccc12	i	i	i	i	15.3*	32.8%*	i	i	i
Cc1ccccc1N(C(=O)CNC(=O)c1ccco1)C(C(=O)NC1CCCC1)c1ccncc1 (stereo not drawn)	i	i	i	i	i	.	.	.	.
COc1ccccc1N1CCN(C(=O)c2cc3cc(C)ccc3[nH]2)CC1	i	i	i	i	11*	i	i	i	i
c1ccc(-c2csc(-c3cccnc3)n2)cc1	i	i	i	i	14.1*	i	i	i	i
CCOC(=O)Cc1csc(NC(=O)CSc2nc3cccnc3n2CC)n1	i	i	i	i	7.27*	i	i	i	i
O=C(Cc1ccc(F)cc1)Nc1nnc(SCC(=O)N2CCCCC2)s1	i	i	i	i	i	.	.	.	.
CCOC(=O)c1c(C)nc(-c2ccccc2)nc1N	i	i	i	i	7.43*	i	i	i	i
CC1CCC2(CC1)C(Nc1cccc(Cl)c1)=NC(=S)N2CC#N (stereo not drawn)	i	i	i	i	8.34*	i	i	i	i
O=C(Nc1nnc(C2=COCCO2)o1)c1cccc([N+](=O)[O-])c1	i	i	i	i	i	.	.	.	.
O=C(Nc1ccc(Br)cc1)c1ccccc1Br	i	i	i	i	16.3*	i	i	i	i
Cc1ccc(NC(=O)COC(=O)C2C3CC4OC(=O)C2C4C3)cc1 (stereo not drawn)	i	i	i	i	25.7*	i	i	i	i
CC(C)(NC(=O)N1CCCC1)c1cccc(C(C)(C)NC(=O)N2CCCC2)c1	i	i	i	i	i	.	.	.	.
SMILES	MrgX1 agonist	RGS4 pot	RGS4 inh	MrgX1 antag	MrgX1 allo act	MrgX1 PAM conf	HEK293 Ca flux	HEK293 Ca counter	HEK293 Ca cntr2
CC(C)(C)c1ccc(C(=O)NNC(=S)NCc2ccco2)cc1	i	i	i	i	i	.	.	.	.
CC1(C)CC(=O)C(C=Nc2ccc(NC3=C(C#N)C(=O)CC(C)(C)C3)cc2)=C(O)C1	i	i	i	i	i	.	.	.	.
Cc1nn(-c2ccc(N3CCCCC3)nn2)c(C)c1CCC(=O)Nc1cc(F)ccc1F	i	i	i	i	7.82*	i	i	i	i
C/C(=N\OCC(=O)OCC(=O)N(Cc1ccccc1)C(C)(C)C)c1ccc2c(c1)OCO2	i	i	i	i	i	.	.	.	.
COC(=O)Cc1[nH]n(-c2nc3ccccc3s2)c(=O)c1C(C)=Nc1ccc(Cl)cc1	i	i	i	i	12.4*	i	i	i	i
O=C(Nc1cccc(Cl)c1)c1ccc2ncsc2c1	i	i	i	i	7.69*	i	i	i	i
CCOc1ccccc1N1CCN(C(=O)c2ccncc2)CC1	i	i	i	i	i	.	.	.	.
CCCc1cc(C(=O)N2CCCC(C(=O)c3cccc4ccccc34)C2)n(C)n1 (stereo not drawn)	i	i	i	i	12.2*	i	i	i	i
CCOC1=C/C(=C/c2c(N)n3nc(S(=O)(=O)CC)sc3nc2=O)C=CC1=O	i	i	i	i	33.5*	i	0.642*	i	45.9*
Cc1cc(C(=O)CN2C(=O)NC3(CCC(C)CC3)C2=O)c(C)n1C (stereo not drawn)	i	i	i	i	11.9*	i	i	i	i
O=C(NC1CCCCC1)c1ccccc1C(F)(F)F	i	i	i	i	8.63*	i	i	i	i
Cc1nc(Oc2ccccc2)c2ccsc2n1	i	i	i	i	9.77*	4.8%*	i	i	i
COc1ccc(CCNC(=O)C2Cc3ccccc3C(=O)O2)cc1 (stereo not drawn)	i	i	i	i	14.2*	i	i	i	i
Nc1cc(=O)[nH]c(SCc2cccc3ccccc23)n1	i	i	i	i	i	.	.	.	.
O=C(c1ccco1)N1CCN(C(=O)C2CCN(S(=O)(=O)Cc3ccccc3)CC2)CC1	i	i	i	i	i	.	.	.	.
COc1ccccc1CC(=O)Nc1ccc(Cl)cc1C(=O)O	i	i	i	i	i	.	.	.	.
